These results are taken from ChEMBL document CHEMBL4680176, “Identification of DOT1L inhibitors by structure-based virtual screening adapted from a nucleoside-focused library” (Eur J Med Chem, 2020).

A word on the IC50: it is the midpoint of a concentration-inhibition curve.

In test [1] the target is T1, Histone-lysine N-methyltransferase, H3 lysine-79 specific (Homo sapiens, UniProt Q8TEK3). The test can be described thus: Binding affinity to recombinant human N-terminal GST-tagged DOT1L (1 to 420 residues) expressed in Escherichia coli BL21 (DE3) assessed as increase in melting temperature at 100 uM incubated for 1 min by 1,8-ANS probe based thermal shift assay.
Target sequence in this assay (Q8TEK3 whole entry, looked up, the tested form may be a part): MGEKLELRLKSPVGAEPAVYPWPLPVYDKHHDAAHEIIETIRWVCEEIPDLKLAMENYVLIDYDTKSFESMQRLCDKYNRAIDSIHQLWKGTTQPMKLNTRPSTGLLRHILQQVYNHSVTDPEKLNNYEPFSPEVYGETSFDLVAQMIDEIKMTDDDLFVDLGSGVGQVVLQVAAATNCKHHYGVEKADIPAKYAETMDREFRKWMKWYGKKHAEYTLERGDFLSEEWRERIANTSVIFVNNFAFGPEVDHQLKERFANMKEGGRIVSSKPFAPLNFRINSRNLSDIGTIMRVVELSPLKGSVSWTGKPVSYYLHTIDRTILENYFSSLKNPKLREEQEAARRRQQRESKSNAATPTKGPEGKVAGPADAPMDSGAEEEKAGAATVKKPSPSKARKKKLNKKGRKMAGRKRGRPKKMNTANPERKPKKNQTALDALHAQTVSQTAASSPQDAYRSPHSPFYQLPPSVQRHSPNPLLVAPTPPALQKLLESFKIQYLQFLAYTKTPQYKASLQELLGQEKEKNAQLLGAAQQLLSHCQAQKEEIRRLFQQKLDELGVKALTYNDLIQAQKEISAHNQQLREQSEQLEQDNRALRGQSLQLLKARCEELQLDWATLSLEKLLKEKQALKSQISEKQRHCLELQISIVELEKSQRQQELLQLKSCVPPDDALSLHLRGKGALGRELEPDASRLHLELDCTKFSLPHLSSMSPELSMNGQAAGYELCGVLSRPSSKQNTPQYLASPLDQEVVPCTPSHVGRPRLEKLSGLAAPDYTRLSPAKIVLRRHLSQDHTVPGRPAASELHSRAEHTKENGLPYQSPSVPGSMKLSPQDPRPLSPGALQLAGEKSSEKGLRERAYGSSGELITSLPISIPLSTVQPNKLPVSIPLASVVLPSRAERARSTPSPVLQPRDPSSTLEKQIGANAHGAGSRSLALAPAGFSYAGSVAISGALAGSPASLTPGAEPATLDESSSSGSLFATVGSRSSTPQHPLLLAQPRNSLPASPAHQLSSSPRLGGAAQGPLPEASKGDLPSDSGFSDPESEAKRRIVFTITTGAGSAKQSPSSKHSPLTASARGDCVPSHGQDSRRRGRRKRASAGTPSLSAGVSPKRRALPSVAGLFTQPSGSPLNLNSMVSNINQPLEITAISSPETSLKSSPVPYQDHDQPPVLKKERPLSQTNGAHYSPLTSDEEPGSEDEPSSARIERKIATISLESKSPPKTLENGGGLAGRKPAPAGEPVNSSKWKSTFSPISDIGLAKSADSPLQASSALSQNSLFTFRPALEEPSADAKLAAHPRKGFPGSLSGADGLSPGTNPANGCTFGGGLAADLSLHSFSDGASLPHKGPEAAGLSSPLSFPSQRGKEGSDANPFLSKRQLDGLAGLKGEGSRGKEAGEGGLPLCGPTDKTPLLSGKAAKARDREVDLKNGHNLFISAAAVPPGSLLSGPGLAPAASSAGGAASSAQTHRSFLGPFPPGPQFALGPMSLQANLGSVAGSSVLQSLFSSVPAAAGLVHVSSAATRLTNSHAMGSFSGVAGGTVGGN
Test [2] concerns the target T2, Histone H3 methyltransferase DOT1 variant d (Mus musculus) (UniProt Q679P4).
T2 sequence (whole entry): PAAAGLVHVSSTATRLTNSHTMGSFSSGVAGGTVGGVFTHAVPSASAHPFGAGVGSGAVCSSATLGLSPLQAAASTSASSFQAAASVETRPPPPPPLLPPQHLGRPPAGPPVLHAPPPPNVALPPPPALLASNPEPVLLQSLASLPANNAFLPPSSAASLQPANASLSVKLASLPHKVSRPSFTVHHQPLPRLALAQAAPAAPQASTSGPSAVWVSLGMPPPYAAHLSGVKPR
The test can be described thus: Inhibition of DOT1L in mouse bone marrow cell transformed with MLL-AF9 cells assessed as reduction in H3K27 methylation at 100 uM measured upto 9 days by Western blot analysis. The settings on record: time day <=9. The class given is cell-based. For orientation: In western blotting, separated proteins are transferred to a membrane and probed.

The target of test [3] is T2, Histone H3 methyltransferase DOT1 variant d (Mus musculus). The test can be described thus: Inhibition of DOT1L in mouse bone marrow cell transformed with MLL-AF9 cells assessed as reduction in H3K79 methylation at 100 uM measured upto 9 days by Western blot analysis. The note with it: time day <=9, TDE = time-dependent effect. The format is cell-based.
For test [4] the target is unchanged. The test can be described thus: Inhibition of DOT1L in mouse bone marrow cell transformed with MLL-AF9 cells assessed as reduction in H3K36 methylation at 100 uM measured upto 9 days by Western blot analysis. The class given is cell-based. The settings on record: time day <=9.
Test [5] addresses T1, Histone-lysine N-methyltransferase, H3 lysine-79 specific. Kind of test: Inhibition of recombinant human N-terminal GST-tagged DOT1L (1 to 420 residues) expressed in Escherichia coli BL21 (DE3) using nucleosome as substrate incubated for 1 hr in presence of [3H]-SAM by liquid scintillation counting method. Put shortly: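 GST-tagged DOT1L catalytic domain (1-420), expressed in E. coli BL21(DE3) and Ni-affinity purified, used at 125 nM. Compound added before SAM start; 1 hr at room temperature. Product captured on P81 filters, NaHCO3-washed, and counted by scintillation.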
Target sequence in this assay (Q8TEK3 whole entry, the tested form may be a part): as the sequence (Q8TEK3 whole entry, looked up, the tested form may be a part) above

For another test, the system named is Bone marrow cell. Kind of test: Induction of cell differentiation in mouse bone marrow cells transformed with MLL-AF9 assessed as change in morphology at 3 uM incubated for 6 days by Wright-Giemsa staining based inverted microscopy. The format is functional. The note with it: time 6.0 day. Put shortly:
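Cells taken on day 6 of the proliferation culture (MLL-AF9 murine line, IMDM + 15% FBS + IL-3, re-dosed at each split, 0.3% DMSO). Cytospun onto slides, Wright-Giemsa stained, and imaged under bright field on an inverted microscope to assess morphology.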

Calls of active or inactive are those of the source. The calls are words filed in the database; no cut-off is given here.

Turning to `Nc1ncnc2c1ncn2[C@@H]1O[C@H](CNCc2ccc(OCC(=O)Nc3ccccn3)cc2)[C@@H](O)[C@H]1O`, in test [1], the result was Active. For the same compound, the inhibition entry in test [2] and in test [4] was “inactive” throughout. Also, the inhibition entry in test [3] is “Tde”. In addition, the IC50 in test [5] is 54.9 µM.

`CC(C)N(CCCNC(=O)Nc1ccc(C(C)(C)C)cc1)C[C@H]1O[C@@H](n2ccc3c(N)ncnc32)[C@H](O)[C@@H]1O`: the outcome with Bone marrow cell was Active.
